Test results taken from ChEMBL document CHEMBL4190227, “Syntheses, toxicities and anti-inflammation of H2S-donors based on non-steroidal anti-inflammatory drugs” (Eur J Med Chem, 2017).
The source made the active and inactive calls. The calls are words filed in the database; no cut-off is given here.

Tested on: RAW264.7
Experiment: Antiinflammatory activity in mouse RAW264.7 cells assessed as increase in LPS-induced HO-1 expression at 100 uM incubated for 24 hrs post LPS induction by ELISA relative to contol
Type: functional
Conditions: not given
Method in brief: (§1)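 LPS (1 μg/mL) for 4 h, then compound at 10, 50, 100 μM for 24 h; cells lysed in RIPA, spun 12,000×g 10 min, protein normalised by BCA to 0.1 mg/mL; target (TNF-α, HO-1, IL-10 or COX-2) quantified by sandwich ELISA kit with mouse-specific polyclonal antibodies; four independent experiments.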

| Structure (SMILES) | fold change (FC) |
| --- | --- |
| COc1ccc2c(c1)c(CC(=O)Oc1ccc(-c3cc(=S)ss3)cc1)c(C)n2C(=O)c1ccc(Cl)cc1 | <=2 |
| CC(C)Cc1ccc(C(C)C(=O)Oc2ccc(-c3cc(=S)ss3)cc2)cc1 (stereo not drawn) | >3 |

Tested on: L02
Experiment: Cytotoxicity against human LO2 cells assessed as reduction in cell survival after 24 hrs by MTT assay
Type: cell-based
Conditions: L02, 24 h

| Structure (SMILES) | IC50 |
| --- | --- |
| COc1ccc2c(c1)c(CC(=O)Oc1ccc(-c3cc(=S)ss3)cc1)c(C)n2C(=O)c1ccc(Cl)cc1 | 337 µM |
| CC(C)Cc1ccc(C(C)C(=O)Oc2ccc(-c3cc(=S)ss3)cc2)cc1 (stereo not drawn) | 889 µM |

Tested on: RAW264.7
Experiment: Antiinflammatory activity in mouse RAW264.7 cells assessed as increase in LPS-induced IL10 levels at 10 to 100 uM incubated for 24 hrs post LPS induction by ELISA
Type: functional, cell-based
Conditions: not given
Method in brief: as §1

| Structure (SMILES) | Activity |
| --- | --- |
| COc1ccc2c(c1)c(CC(=O)Oc1ccc(-c3cc(=S)ss3)cc1)c(C)n2C(=O)c1ccc(Cl)cc1 | Active |
| CC(C)Cc1ccc(C(C)C(=O)Oc2ccc(-c3cc(=S)ss3)cc2)cc1 (stereo not drawn) | Active |

Tested on: not listed separately
Experiment: (§2) Cytotoxicity against mouse RAW264.7 cells assessed as cell viability at 10 to 100 uM treated for 24 hrs in absence of LPS by MTT assay
Type: cell-based
Conditions: RAW264.7 cells, read-out: Activity
Method in brief: (§3)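 Macrophages in high-glucose DMEM + 10% heat-inactivated FBS, 2 mM glutamine, 37 °C, 5% CO2; exposed 24 h to 10, 50, 100 μM with or without LPS 1 μg/mL; MTT added 4 h, formazan dissolved in DMSO, A570, expressed as % of control; four independent experiments.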

| Structure (SMILES) | viability at 24 h, up to 100 µM |
| --- | --- |
| CC(C)Cc1ccc(C(C)C(=O)Oc2ccc(-c3cc(=S)ss3)cc2)cc1 (stereo not drawn) | 70 to 110% |

Tested on: RAW264.7
Experiment: as §2
Type: cell-based
Conditions: raw264.7, 24 h, 100 µM
Method in brief: as §3

| Structure (SMILES) | Activity |
| --- | --- |
| COc1ccc2c(c1)c(CC(=O)Oc1ccc(-c3cc(=S)ss3)cc1)c(C)n2C(=O)c1ccc(Cl)cc1 | Non-Toxic |

Species on record: Danio rerio
Experiment: Toxicity in AB zebrafish embryo assessed as reduction in hatching rate of embryos up to 5 uM measured at 48 hrs post fertilization by dissecting light microscopic analysis
Type: organism-based
Conditions: in vivo
Method in brief: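 AB embryos exposed from 4 to 72 hpf to compound (0.5–20 μM) or DMF vehicle (1:1000), one embryo per well; hatch rate scored at 48 hpf; n=100 per group in three replicates; three independent experiments, mean ± SD.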

| Structure (SMILES) | Activity |
| --- | --- |
| COc1ccc2c(c1)c(CC(=O)Oc1ccc(-c3cc(=S)ss3)cc1)c(C)n2C(=O)c1ccc(Cl)cc1 | Toxic |

Tested on: not listed separately
Experiment: Drug degradation in phosphate buffer assessed as H2S release by measuring test compound half life at 40 uM measured every 5 mins in presence of TECP by UV-Vis spectrometry
Type: physicochemical
Conditions: not given
Method in brief: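 Sulfide release at 37.5 °C: donor (40 mM THF stock) added to pH 7.4 phosphate buffer with 1.0 mM TECP; aliquots taken every 5 min into methylene blue cocktail (zinc acetate, N,N-dimethyl-1,4-phenylenediamine, FeCl3 in HCl), A670 read 15 min later; H2S from Na2S calibration curve; concentration vs time curve; four independent experiments.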

| Structure (SMILES) | half-life at 40 µM |
| --- | --- |
| COc1ccc2c(c1)c(CC(=O)Oc1ccc(-c3cc(=S)ss3)cc1)c(C)n2C(=O)c1ccc(Cl)cc1 | 1.8 min |
| CC(C)Cc1ccc(C(C)C(=O)Oc2ccc(-c3cc(=S)ss3)cc2)cc1 (stereo not drawn) | 1.4 min |

Tested on: RAW264.7
Experiment: Antiinflammatory activity in mouse RAW264.7 cells assessed as LPS-induced TNFalpha levels at 100 uM incubated for 24 hrs post LPS induction by ELISA relative to control
Type: functional
Conditions: not given
Method in brief: as §1

| Structure (SMILES) | Activity |
| --- | --- |
| COc1ccc2c(c1)c(CC(=O)Oc1ccc(-c3cc(=S)ss3)cc1)c(C)n2C(=O)c1ccc(Cl)cc1 | 5 - 20% |
| CC(C)Cc1ccc(C(C)C(=O)Oc2ccc(-c3cc(=S)ss3)cc2)cc1 (stereo not drawn) | 5 - 20% |

Tested on: RAW264.7
Experiment: Inhibition of LPS-induced COX2 expression in mouse RAW264.7 cells at 10 to 100 uM incubated for 24 hrs post LPS induction by ELISA
Type: functional, cell-based
Conditions: not given
Method in brief: as §1

| Structure (SMILES) | inhibition |
| --- | --- |
| COc1ccc2c(c1)c(CC(=O)Oc1ccc(-c3cc(=S)ss3)cc1)c(C)n2C(=O)c1ccc(Cl)cc1 | Active |

Target: T1, Nitric oxide synthase, inducible (Mus musculus) (UniProt P29477)
T1 sequence (whole entry): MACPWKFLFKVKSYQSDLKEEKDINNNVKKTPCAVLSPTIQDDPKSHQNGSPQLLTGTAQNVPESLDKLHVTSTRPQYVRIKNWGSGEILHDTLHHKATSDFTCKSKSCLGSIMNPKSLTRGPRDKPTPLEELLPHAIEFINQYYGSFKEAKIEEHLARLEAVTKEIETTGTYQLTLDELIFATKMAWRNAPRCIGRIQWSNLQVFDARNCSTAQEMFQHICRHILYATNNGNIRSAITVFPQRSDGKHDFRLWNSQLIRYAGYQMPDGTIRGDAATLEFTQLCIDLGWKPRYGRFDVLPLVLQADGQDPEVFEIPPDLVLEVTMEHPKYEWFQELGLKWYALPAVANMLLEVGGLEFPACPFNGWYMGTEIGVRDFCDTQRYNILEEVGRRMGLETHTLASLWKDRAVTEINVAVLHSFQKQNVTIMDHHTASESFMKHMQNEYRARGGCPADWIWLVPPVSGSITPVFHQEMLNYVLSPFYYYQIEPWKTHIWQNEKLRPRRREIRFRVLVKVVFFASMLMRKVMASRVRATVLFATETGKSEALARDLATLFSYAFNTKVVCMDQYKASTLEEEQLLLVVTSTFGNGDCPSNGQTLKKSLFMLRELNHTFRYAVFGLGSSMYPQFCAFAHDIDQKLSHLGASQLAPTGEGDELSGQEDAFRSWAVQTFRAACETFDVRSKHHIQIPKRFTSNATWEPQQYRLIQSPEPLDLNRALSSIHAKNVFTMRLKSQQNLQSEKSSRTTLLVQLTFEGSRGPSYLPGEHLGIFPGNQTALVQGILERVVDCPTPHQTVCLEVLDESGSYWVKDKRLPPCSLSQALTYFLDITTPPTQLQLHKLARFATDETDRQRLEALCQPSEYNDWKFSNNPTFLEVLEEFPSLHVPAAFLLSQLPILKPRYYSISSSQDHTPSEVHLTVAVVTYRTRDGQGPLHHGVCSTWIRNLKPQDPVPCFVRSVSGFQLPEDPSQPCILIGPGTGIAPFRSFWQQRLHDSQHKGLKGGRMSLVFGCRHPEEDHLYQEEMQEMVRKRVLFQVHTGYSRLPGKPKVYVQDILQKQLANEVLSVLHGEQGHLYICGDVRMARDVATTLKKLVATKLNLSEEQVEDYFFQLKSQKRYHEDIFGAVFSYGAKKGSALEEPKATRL
Experiment: Inhibition of iNOS in mouse RAW264.7 cells assessed as reduction in LPS-induced NO production administered for 24 hrs post LPS induction by Griess method
Type: cell-based
Conditions: not given
Method in brief: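 RAW264.7 cells stimulated with LPS 1 μg/mL for 4 h, then compound (10, 50, 100 μM) for 24 h; culture medium reacted with Griess reagents I and II, absorbance 570 nm; nitrite from sodium nitrite standard curve (0–100 μM in medium); four independent experiments, mean ± SD.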

| Structure (SMILES) | inhibition |
| --- | --- |
| COc1ccc2c(c1)c(CC(=O)Oc1ccc(-c3cc(=S)ss3)cc1)c(C)n2C(=O)c1ccc(Cl)cc1 | Dose-dependent effect |
| CC(C)Cc1ccc(C(C)C(=O)Oc2ccc(-c3cc(=S)ss3)cc2)cc1 (stereo not drawn) | Dose-dependent effect |

Tested on: RAW264.7
Experiment: Antiinflammatory activity in mouse RAW264.7 cells assessed as reduction in LPS-induced TNFalpha levels incubated for 24 hrs post LPS induction by ELISA
Type: functional, cell-based
Conditions: not given
Method in brief: as §1

| Structure (SMILES) | Activity |
| --- | --- |
| COc1ccc2c(c1)c(CC(=O)Oc1ccc(-c3cc(=S)ss3)cc1)c(C)n2C(=O)c1ccc(Cl)cc1 | Dose-dependent effect |
| CC(C)Cc1ccc(C(C)C(=O)Oc2ccc(-c3cc(=S)ss3)cc2)cc1 (stereo not drawn) | Dose-dependent effect |

Tested on: RAW264.7
Experiment: Antiinflammatory activity in mouse RAW264.7 cells assessed as increase in LPS-induced HO-1 expression incubated for 24 hrs post LPS induction by ELISA
Type: functional, cell-based
Conditions: not given
Method in brief: as §1

| Structure (SMILES) | Activity |
| --- | --- |
| COc1ccc2c(c1)c(CC(=O)Oc1ccc(-c3cc(=S)ss3)cc1)c(C)n2C(=O)c1ccc(Cl)cc1 | Dose-dependent effect |
| CC(C)Cc1ccc(C(C)C(=O)Oc2ccc(-c3cc(=S)ss3)cc2)cc1 (stereo not drawn) | Dose-dependent effect |

Species on record: Danio rerio
Experiment: Toxicity in AB zebrafish embryo assessed as rate of embryo malformation at 0.5 to 20 uM measured at 96 hrs post fertilization by stereoscopic dissecting light microscopic analysis relative to DMF
Type: organism-based
Conditions: in vivo
Method in brief: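 AB embryos exposed from 4 hpf through 96 hpf to compound or DMF vehicle (1:1000); malformations scored at 96 hpf under stereoscopic dissecting microscope; 100 embryos per group in three replicates; three independent experiments, mean ± SD.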

| Structure (SMILES) | Activity |
| --- | --- |
| COc1ccc2c(c1)c(CC(=O)Oc1ccc(-c3cc(=S)ss3)cc1)c(C)n2C(=O)c1ccc(Cl)cc1 | 2% |

Tested on: HepG2
Experiment: Cytotoxicity against human HepG2 cells assessed as reduction in cell survival after 24 hrs by MTT assay
Type: cell-based
Conditions: HepG2, 24 h

| Structure (SMILES) | IC50 |
| --- | --- |
| COc1ccc2c(c1)c(CC(=O)Oc1ccc(-c3cc(=S)ss3)cc1)c(C)n2C(=O)c1ccc(Cl)cc1 | 3290 µM |
| CC(C)Cc1ccc(C(C)C(=O)Oc2ccc(-c3cc(=S)ss3)cc2)cc1 (stereo not drawn) | 923 µM |

Tested on: RAW264.7
Experiment: Antiinflammatory activity in mouse RAW264.7 cells assessed as increase in IL10 levels at 10 to 100 uM measured after 24 hrs in absence of LPS by ELISA
Type: functional, cell-based
Conditions: not given
Method in brief: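 Macrophages exposed 24 h to 10, 50, 100 μM without LPS; lysates (RIPA, 12,000×g spin) normalised by BCA to 0.1 mg/mL protein; IL-10 measured by mouse-specific sandwich ELISA kit; four independent experiments, mean ± SD.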

| Structure (SMILES) | Activity |
| --- | --- |
| COc1ccc2c(c1)c(CC(=O)Oc1ccc(-c3cc(=S)ss3)cc1)c(C)n2C(=O)c1ccc(Cl)cc1 | Active |
| CC(C)Cc1ccc(C(C)C(=O)Oc2ccc(-c3cc(=S)ss3)cc2)cc1 (stereo not drawn) | Active |

Tested on: not listed separately
Experiment: (§4) Cytotoxicity against mouse RAW264.7 cells assessed as cell viability at 10 to 100 uM treated for 24 hrs post LPS induction by MTT assay
Type: cell-based
Conditions: RAW264.7 cells, read-out: Activity
Method in brief: as §3

| Structure (SMILES) | viability at 24 h, up to 100 µM |
| --- | --- |
| CC(C)Cc1ccc(C(C)C(=O)Oc2ccc(-c3cc(=S)ss3)cc2)cc1 (stereo not drawn) | 70 to 110% |

Tested on: RAW264.7
Experiment: as §4
Type: cell-based
Conditions: raw264.7, 24 h, 100 µM
Method in brief: as §3

| Structure (SMILES) | Activity |
| --- | --- |
| COc1ccc2c(c1)c(CC(=O)Oc1ccc(-c3cc(=S)ss3)cc1)c(C)n2C(=O)c1ccc(Cl)cc1 | Non-Toxic |

Tested on: RAW264.7
Experiment: Inhibition of LPS-induced COX2 expression in mouse RAW264.7 cells at 100 uM incubated for 24 hrs post LPS induction by ELISA relative to control
Type: functional
Conditions: RAW264.7, 24 h, read-out: INH
Method in brief: as §1

| Structure (SMILES) | inhibition at 100 µM |
| --- | --- |
| CC(C)Cc1ccc(C(C)C(=O)Oc2ccc(-c3cc(=S)ss3)cc2)cc1 (stereo not drawn) | 60% |
